The values below come from ChEMBL document CHEMBL1287654, “Anticancer activity of N-bis(trifluoromethyl)alkyl-N'-(polychlorophenyl) and N'-(1,2,4-triazolyl) ureas” (2010).

Assay type in all cases: functional
Assay [1] in a line: Growth inhibition of human leukemia cell after 48 hrs by sulforhodamine B assay. The method in brief: (§1)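 Subpanel median growth inhibitory concentration: the average sensitivity of each tumor-type subpanel of the NCI 60-cell-line panel, derived from per-cell-line GI50 values. GI50 values came from a five log dose range and are expressed as log molar concentration for 50% net growth inhibition.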

Another assay deals with NCI-H460. The assay is described as follows: Growth inhibition of human NCI-H460 cells assessed as cell growth at 100 uM after 48 hrs by sulforhodamine B assay relative to control. The conditions noted are these: NCI-H460, 48 h, read-out: Activity. The method in brief:
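One-dose pre-test on MCF7, NCI-H460 and SF-268. Cells were inoculated and pre-incubated on a microtiter plate, then given a single 10^-4 M dose and incubated 48 h. Growth was read spectrophotometrically and expressed as percent of untreated control cells; negative values indicate cell kill.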

For the next assay, the system named is NCI-H226. The assay is described as follows: Growth inhibition of human NCI-H226 cells after 48 hrs by sulforhodamine B assay. The conditions noted are these: NCI-H226, 48 h. Put shortly: (§2)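 NCI 60-cell-line main test over a five-log dose range. GI50 is the molar concentration giving half-growth inhibition, reported as log molar. Subpanel values are median GI50 across that subpanel's lines. Where 50% inhibition was not reached within the tested interval, the highest tested concentration was used.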

Assay [2] can be described thus: Growth inhibition of human Hs 578T cells after 48 hrs by sulforhodamine B assay. Put shortly:
as §2

The test system of another assay is SF-295. The assay is described as follows: Growth inhibition of human SF295 cells after 48 hrs by sulforhodamine B assay. Particulars: SF-295, 48 h. The method in brief: as §2
A further assay has as its system LOX IMVI. The assay is described as follows: Growth inhibition of human LOXIMVI cells after 48 hrs by sulforhodamine B assay. Put shortly:
as §2

Another assay concerns SNB-75. The assay is described as follows: Growth inhibition of human SNB75 cells after 48 hrs by sulforhodamine B assay. The conditions noted are these: SNB-75, 48 h. The method in brief: (§3)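 NCI 60-cell-line main screen across nine tumor types, with five log dose range per compound. GI50 is the molar concentration giving half growth inhibition, reported as the log of the molar concentration that inhibits 50% net cell growth.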

The next assay has as its system UACC-62. The assay is described as follows: Growth inhibition of human UACC62 cells after 48 hrs by sulforhodamine B assay. Particulars: UACC-62, 48 h. The method in brief: as §3
Another assay has as its system SR. The assay is described as follows: Growth inhibition of human SR cells after 48 hrs by sulforhodamine B assay. The method in brief: as §3
The test system of the next assay is T47D. The assay is described as follows: Growth inhibition of human T47D cells after 48 hrs by sulforhodamine B assay. Put shortly: as §3
Assay [3] is described as follows: Growth inhibition of human non-small lung cancer cell after 48 hrs by sulforhodamine B assay. Particulars: Cancer cell lines. The method in brief: as §1
A further assay has as its system MOLT-4. The assay is described as follows: Growth inhibition of human MOLT4 cells after 48 hrs by sulforhodamine B assay. The conditions noted are these: MOLT-4, 48 h. Put shortly:
as §2

A further assay concerns SK-OV-3. Kind of assay: Growth inhibition of human SKOV3 cells after 48 hrs by sulforhodamine B assay. The conditions noted are these: SK-OV-3, 48 h. The method in brief: as §2
A further assay concerns A549. The assay is described as follows: Growth inhibition of human A549 cells after 48 hrs by sulforhodamine B assay. The conditions noted are these: A549, 48 h. The method in brief: as §2
The next assay has as its system SW-620. Kind of assay: Growth inhibition of human SW620 cells after 48 hrs by sulforhodamine B assay. Particulars: SW-620, 48 h. The method in brief: as §3
The subject of a further assay is DU-145. Kind of assay: Growth inhibition of human DU145 cells after 48 hrs by sulforhodamine B assay. The conditions noted are these: DU-145, 48 h. The method in brief: as §2
Assay [4] is described as follows: Growth inhibition of human CNS cancer cell after 48 hrs by sulforhodamine B assay. The conditions noted are these: Cancer cell lines. The method in brief: as §2
The next assay has as its system KM12. Kind of assay: Growth inhibition of human KM12 cells after 48 hrs by sulforhodamine B assay. The conditions noted are these: KM12, 48 h. The method in brief: as §2
Another assay deals with NCI/ADR-RES. The assay is described as follows: Growth inhibition of human NCI/ADR-RES cells after 48 hrs by sulforhodamine B assay. Put shortly: as §2
The test system of another assay is IGROV-1. Kind of assay: Growth inhibition of human IGROV1 cells after 48 hrs by sulforhodamine B assay. The conditions noted are these: IGROV-1, 48 h. Put shortly:
as §2

In the next assay the test system is MDA-MB-231. Kind of assay: Growth inhibition of human MDA-MB-231 cells after 48 hrs by sulforhodamine B assay. Particulars: MDA-MB-231, 48 h. The method in brief: as §2
The next assay has as its system NCI-H322M. Kind of assay: Growth inhibition of human NCI-H322M cells after 48 hrs by sulforhodamine B assay. Put shortly: as §2
Another assay deals with U-251. The assay is described as follows: Growth inhibition of human U251 cells after 48 hrs by sulforhodamine B assay. The conditions noted are these: U-251, 48 h. Put shortly:
as §3

In another assay the test system is OVCAR-8. Kind of assay: Growth inhibition of human OVCAR8 cells after 48 hrs by sulforhodamine B assay. Particulars: OVCAR-8, 48 h. The method in brief: as §2
Another assay has as its system CCRF-CEM. Kind of assay: Growth inhibition of human CCRF-CEM cells after 48 hrs by sulforhodamine B assay. The method in brief:
as §2

The next assay concerns HCT-15. The assay is described as follows: Growth inhibition of human HCT15 cells after 48 hrs by sulforhodamine B assay. Particulars: HCT-15, 48 h. The method in brief:
as §2

In another assay the test system is EKVX. Kind of assay: Growth inhibition of human EKVX cells after 48 hrs by sulforhodamine B assay. Put shortly:
as §2

Structures are written as SMILES. Some results are limits rather than exact numbers.

Regarding `CC(NC(=O)Nc1cc(Cl)ccc1Cl)(C(F)(F)F)C(F)(F)F`, the GI50 in assay [1] was 9.12 µM; with NCI-H226, 19.5 µM; in assay [2], 3.16 µM; with SF-295, 3.47 µM; in the assay on LOX IMVI it was 7.76 µM; in the assay on SNB-75, 4.07 µM. In addition, the GI50 was greater than 100 µM in the assay on UACC-62; 7.41 µM in the assay on SR; 3.47 µM in the assay with T47D; 9.77 µM in assay [3]; 9.55 µM in the assay with MOLT-4; greater than 100 µM with SK-OV-3. Moreover, the GI50 in the assay with A549 is 5.62 µM; with SW-620 it was greater than 100 µM; in the assay with DU-145 it was 9.55 µM; in assay [4], 20 µM; in the assay with KM12, 4.37 µM; in the assay on NCI/ADR-RES it was 5.89 µM. Further, the GI50 in the assay with IGROV-1 is 17.8 µM; in the assay on MDA-MB-231, 30.2 µM. Further, in the assay with NCI-H460, the growth at 100 µM is 17%.
Take `CCC(NC(=O)Nc1cc(Cl)ccc1Cl)(C(F)(F)F)C(F)(F)F`: the GI50 in [1] was 3.8 µM; in the assay with NCI-H226, 6.17 µM; in assay [2], 5.25 µM; in the assay with SF-295, 3.47 µM; in the assay with LOX IMVI, 4.07 µM; in the assay with SNB-75, 3.63 µM. In addition, the GI50 in the assay on UACC-62 was 4.17 µM; in the assay on SR it was 3.39 µM; in the assay on NCI-H322M, 1.78 µM; in the assay on U-251, 2.95 µM; in assay [3] it was 3.72 µM; with MOLT-4 it was 3.72 µM. Further, the GI50 with OVCAR-8 was 5.25 µM; in the assay with SK-OV-3, 10.7 µM; in the assay on A549, 3.47 µM; with SW-620, 5.25 µM; in the assay on CCRF-CEM, 4.07 µM; in the assay with DU-145, 4.68 µM. Further, the GI50 is 4.47 µM in assay [4]; 4.07 µM in the assay on KM12; 4.07 µM in the assay with HCT-15; 4.17 µM with NCI/ADR-RES; 5.62 µM in the assay with IGROV-1; 3.16 µM in the assay with EKVX. Also, the GI50 in the assay with MDA-MB-231 is 3.31 µM. Further, in the assay on NCI-H460, the growth at 100 µM is -100%.
